Assay results as given in ChEMBL document CHEMBL1145523, “Genetic targeting of the kinase activity of the Met receptor in cancer cells” (Proc Natl Acad Sci U S A, 2007).
Calls of active or inactive are those of the source.

Key:
[1] = tested on: DLD-1; test: Reduction of proliferation in human DLD1 cells at 2.5 uM by ATP-based assay; type: functional, cell-based
In short: (§1)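 Parental DLD1 and two independent MET-KD clones seeded at equal density in 96-well plates and given 2.5 μM inhibitor. Cell number measured as ATP-based luminescence (RLU). Mean of triplicates ± SD.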

[2] = molecular target: T1, c-Jun N-terminal kinase, JNK (Homo sapiens) (UniProt P45983+P53779+P45984); test: Inhibition of human JNK phosphorylation in DLD1 KD cells carrying kinase inactive MET at 2.5 uM; type: cell-based
In short: (§2)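 Parental or MET-KD DLD1 cells held 16 h with or without 2.5 μM inhibitor, then lysed. Phosphorylation read on a human phospho-MAPK antibody array following the kit instructions. Dot signals quantified by densitometry and normalized to untreated WT DLD1 cells (set to 1). Significance by two-tailed Student's t test against WT untreated cells.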

[3] = tested on: DLD1 KD; test: Inhibition of human p70s6K phosphorylation in DLD1 KD cells carrying inactive MET kinase at 2.5 uM; type: cell-based; in short: as §2
[4] = tested on: DLD1 KD; test: Inhibition of human MSK phosphorylation in DLD1 KD cells carrying inactive MET kinase at 2.5 uM; type: cell-based; in short: as §2
[5] = tested on: DLD-1; test: Inhibition of human p70s6K phosphorylation in DLD1 cells at 2.5 uM; type: cell-based; in short: as §2
[6] = tested on: DLD-1; test: Reduction of proliferation in human DLD1 KD2 cell carrying inactive MET kinase at 2.5 uM by ATP-based assay; type: functional; in short: as §1
[7] = tested on: DLD-1; test: Reduction of proliferation in human DLD1 KD1 cell carrying inactive MET kinase at 2.5 uM by ATP-based assay; type: functional; in short: as §1
[8] = molecular target: Mitogen-activated protein kinase 14 (Homo sapiens) (UniProt Q16539); test: Inhibition of human p38-alpha phosphorylation in DLD1 KD cells carrying inactive MET kinase at 2.5 uM; type: cell-based; in short: as §2
[9] = molecular target: Mitogen-activated protein kinase 14 (Homo sapiens) (UniProt Q16539); test: Inhibition of human p38-alpha phosphorylation in DLD1 cells at 2.5 uM; type: cell-based; details: DLD-1; in short: as §2
[10] = tested on: DLD-1; test: Inhibition of human MSK phosphorylation in DLD1 cells at 2.5 uM; type: cell-based; in short: as §2
[11] = molecular target: T1, c-Jun N-terminal kinase, JNK (Homo sapiens); test: Inhibition of human JNK phosphorylation in DLD1 cells at 2.5 uM; type: cell-based; details: DLD-1; in short: as §2

Measured: Activity

Chain of Mitogen-activated protein kinase 14 (Homo sapiens) (Q16539 whole entry): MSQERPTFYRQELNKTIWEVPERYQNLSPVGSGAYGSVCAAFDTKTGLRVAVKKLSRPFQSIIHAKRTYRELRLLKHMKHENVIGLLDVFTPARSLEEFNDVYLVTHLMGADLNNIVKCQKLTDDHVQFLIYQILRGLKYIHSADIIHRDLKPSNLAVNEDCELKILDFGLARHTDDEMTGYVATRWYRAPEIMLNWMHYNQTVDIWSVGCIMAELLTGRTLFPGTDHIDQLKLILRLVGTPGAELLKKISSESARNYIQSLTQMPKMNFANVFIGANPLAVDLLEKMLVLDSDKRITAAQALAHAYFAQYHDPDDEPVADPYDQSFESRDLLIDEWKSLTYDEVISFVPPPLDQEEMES

Cc1[nH]c(/C=C2\C(=O)Nc3ccc(S(=O)(=O)N(C)c4cccc(Cl)c4)cc32)c(C)c1C(=O)N1CCN(C)CC1
active: all assays above
